Results on 24 compounds are retold here after ChEMBL document CHEMBL4190386, “Discovery of 6-(pyrimidin-5-ylmethyl)quinoline-8-carboxamide negative allosteric modulators of metabotropic glutamate receptor subtype 5” (Bioorg Med Chem Lett, 2018).

pIC50: −log10 of the molar value. Activity calls are given as the source filed them. No cut-off for these calls is given here.

Series [1] concerns the target Metabotropic glutamate receptor 5 (Rattus norvegicus, UniProt P31424). Description: Negative allosteric modulator activity at rat mGlu5 receptor expressed in HEK293A cells assessed as inhibition of EC80 glutamate-induced Ca2+ mobilization by Fluo-4 AM dye based fluorescence assay. Type of series: functional, cell-based.
Series [2] concerns the target Metabotropic glutamate receptor 5 (Rattus norvegicus) (UniProt P31424). Description: Negative allosteric modulator activity at rat mGlu5 receptor expressed in HEK293A cells assessed as EC80 glutamate-induced maximum Ca2+ mobilization response at 30 uM relative to 100 uM glutamate by Fluo-4 AM dye based fluorescence assay. The format is functional, cell-based.
The target of series [3] is Metabotropic glutamate receptor 5 (Homo sapiens) (UniProt P41594). In words: Negative allosteric modulation of human mGlu5 receptor expressed in HEK293A cells assessed as reduction in glutamate-induced calcium mobilization at 10 uM by Fluo-4--AM dye based fluorescence assay. The format is functional, cell-based.
Series [4] has as its target Metabotropic glutamate receptor 2 (Rattus norvegicus) (UniProt P31421). Description: Negative allosteric modulation of rat mGlu2 receptor expressed in HEK cells harboring GIRK assessed as reduction in glutamate-induced thallium flux at 10 uM preincubated for 5 mins followed by glutamate addition measured after 2 mins by BTC-AM-dye based fluorescence assay. The format is functional, cell-based.

For series [5], the target named is Metabotropic glutamate receptor 3 (Rattus norvegicus) (UniProt P31422). Description: Negative allosteric modulation of rat mGlu3 receptor expressed in HEK cells harboring GIRK assessed as reduction in glutamate-induced thallium flux at 10 uM preincubated for 5 mins followed by glutamate addition measured after 2 mins by BTC-AM-dye based fluorescence assay. Type of series: functional, cell-based.

The target in series [6] is Metabotropic glutamate receptor 4 (Rattus norvegicus) (UniProt P31423). In words: Negative allosteric modulation of rat mGlu4 receptor expressed in HEK cells harboring GIRK assessed as reduction in glutamate-induced thallium flux at 10 uM preincubated for 5 mins followed by glutamate addition measured after 2 mins by BTC-AM-dye based fluorescence assay. The format is functional, cell-based.
Chain of Metabotropic glutamate receptor 4 (Rattus norvegicus) (P31423 whole entry): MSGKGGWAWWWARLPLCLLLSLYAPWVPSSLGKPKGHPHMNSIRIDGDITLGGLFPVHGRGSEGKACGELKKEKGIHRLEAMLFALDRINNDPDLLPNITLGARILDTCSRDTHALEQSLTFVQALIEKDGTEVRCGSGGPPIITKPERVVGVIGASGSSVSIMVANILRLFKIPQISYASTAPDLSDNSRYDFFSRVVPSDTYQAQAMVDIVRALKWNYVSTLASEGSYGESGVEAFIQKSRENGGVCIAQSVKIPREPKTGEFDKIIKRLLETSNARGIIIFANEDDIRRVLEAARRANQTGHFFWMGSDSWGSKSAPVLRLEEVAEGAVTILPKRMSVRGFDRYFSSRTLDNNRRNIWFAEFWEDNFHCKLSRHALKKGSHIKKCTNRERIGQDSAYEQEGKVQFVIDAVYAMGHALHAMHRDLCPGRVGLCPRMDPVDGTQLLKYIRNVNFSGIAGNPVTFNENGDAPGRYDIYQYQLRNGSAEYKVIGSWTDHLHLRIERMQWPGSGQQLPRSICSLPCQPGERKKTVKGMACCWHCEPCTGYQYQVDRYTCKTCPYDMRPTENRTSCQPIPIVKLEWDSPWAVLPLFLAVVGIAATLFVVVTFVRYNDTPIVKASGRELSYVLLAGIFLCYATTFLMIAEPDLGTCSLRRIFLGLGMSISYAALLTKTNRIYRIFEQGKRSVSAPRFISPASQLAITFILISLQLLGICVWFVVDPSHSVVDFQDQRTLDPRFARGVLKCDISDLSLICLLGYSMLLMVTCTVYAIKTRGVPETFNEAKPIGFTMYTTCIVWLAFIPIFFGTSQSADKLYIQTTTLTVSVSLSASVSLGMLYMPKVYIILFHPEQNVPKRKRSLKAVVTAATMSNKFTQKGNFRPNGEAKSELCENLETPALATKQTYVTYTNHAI

The target of series [7] is Metabotropic glutamate receptor 6 (Rattus norvegicus) (UniProt P35349). In words: Negative allosteric modulation of rat mGlu6 receptor expressed in HEK cells harboring GIRK assessed as reduction in glutamate-induced thallium flux at 10 uM preincubated for 5 mins followed by glutamate addition measured after 2 mins by BTC-AM-dye based fluorescence assay. Type of series: functional, cell-based.
Chain of Metabotropic glutamate receptor 6 (Rattus norvegicus) (P35349 whole entry): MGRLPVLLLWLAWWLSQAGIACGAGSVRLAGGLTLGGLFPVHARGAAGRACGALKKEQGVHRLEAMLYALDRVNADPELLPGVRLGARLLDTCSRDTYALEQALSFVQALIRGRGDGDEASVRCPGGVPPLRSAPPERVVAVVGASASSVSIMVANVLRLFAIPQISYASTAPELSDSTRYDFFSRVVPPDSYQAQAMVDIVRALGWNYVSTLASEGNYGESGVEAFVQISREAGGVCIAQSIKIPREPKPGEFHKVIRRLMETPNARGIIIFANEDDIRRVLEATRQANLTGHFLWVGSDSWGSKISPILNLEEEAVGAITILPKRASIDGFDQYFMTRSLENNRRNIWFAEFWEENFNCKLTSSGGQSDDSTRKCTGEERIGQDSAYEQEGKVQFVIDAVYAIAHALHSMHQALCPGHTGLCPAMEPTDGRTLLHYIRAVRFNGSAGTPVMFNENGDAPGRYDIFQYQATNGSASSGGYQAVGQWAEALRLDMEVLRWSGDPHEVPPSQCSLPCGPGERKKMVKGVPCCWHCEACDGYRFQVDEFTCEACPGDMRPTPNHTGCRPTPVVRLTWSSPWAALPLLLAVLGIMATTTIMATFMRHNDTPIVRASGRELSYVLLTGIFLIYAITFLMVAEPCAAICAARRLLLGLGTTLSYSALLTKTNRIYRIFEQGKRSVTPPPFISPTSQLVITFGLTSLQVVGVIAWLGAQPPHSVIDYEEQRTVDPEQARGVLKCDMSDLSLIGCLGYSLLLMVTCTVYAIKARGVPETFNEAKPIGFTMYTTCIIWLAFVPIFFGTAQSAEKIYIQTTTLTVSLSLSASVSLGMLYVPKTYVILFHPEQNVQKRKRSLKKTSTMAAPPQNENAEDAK

Series [8] addresses Metabotropic glutamate receptor 7 (Rattus norvegicus) (UniProt P35400). Description: Negative allosteric modulation of rat mGlu7 receptor expressed in HEK cells harboring GIRK assessed as reduction in L-AP4-induced thallium flux at 10 uM preincubated for 5 mins followed by glutamate addition measured after 2 mins by BTC-AM-dye based fluorescence assay. The format is functional, cell-based.

In series [9] the target is Metabotropic glutamate receptor 8 (Rattus norvegicus) (UniProt P70579). In words: Negative allosteric modulation of rat mGlu8 receptor expressed in HEK cells harboring GIRK assessed as reduction in glutamate-induced thallium flux at 10 uM preincubated for 5 mins followed by glutamate addition measured after 2 mins by BTC-AM-dye based fluorescence assay. Type of series: functional, cell-based.

Series [10] addresses Metabotropic glutamate receptor 1 (Rattus norvegicus) (UniProt P23385). In words: Negative allosteric modulation of rat mGlu1 receptor expressed in HEK293 cells assessed as reduction in glutamate-induced calcium mobilization at 10 uM preincubated for 2.3 mins followed by glutamate addition measured after 2.6 mins by Fluo-4--AM dye based fluorescence assay. Type of series: functional, cell-based.

Series [11] is described as follows: Metabolic stability in human hepatic S9 fraction assessed as NADPH dependent metabolism incubated for 60 mins by LC/MS analysis. Type of series: ADME, subcellular, Liver. To be noted: read-out: Drug metabolism.
Series [12] in a line: Metabolic stability in rat hepatic S9 fraction assessed as NADPH dependent metabolism incubated for 60 mins by LC/MS analysis. Type of series: ADME, subcellular, Liver. The note with it: read-out: Drug metabolism.
Series [13] in a line: Drug metabolism in rat whole blood assessed as 6-(hydroxy(pyridin-3-yl)methyl)-N-(4-methylthiazol-2-yl)quinoline-8-carboxamide formation at 37 degC incubated for 1 hr. The format is ADME, tissue-based.
Series [14] is described as follows: Half life in rat at 1 mg/kg, iv. Type of series: ADME, organism-based. The note with it: in vivo. The procedure, abridged: (§1)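 Rat intravenous PK: n = 2 male Sprague-Dawley rats, 1.0 mg/kg IV in 10% ethanol/90% PEG 400. Parent and the alcohol metabolite were measured in plasma. MRT = mean residence time.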
A short description of series [15]: Mean residence time in rat at 1 mg/kg, iv. Type of series: ADME, organism-based. To be noted: in vivo. The procedure, abridged: as §1
A short description of series [16]: Volume of distribution at steady state in rat at 1 mg/kg, iv. The note with it: in vivo, read-out: Vdss. Type of series: ADME, organism-based. The procedure, abridged:
as §1

For series [17], the system named is Rattus norvegicus. Description: Half life in rat assessed as 6-(hydroxy(pyridin-3-yl)methyl)-N-(4-methylthiazol-2-yl)quinoline-8-carboxamide formation at 1 mg/kg, iv. The note with it: in vivo. Type of series: ADME, organism-based. An outline of the steps:
as §1

Series [18] deals with Rattus norvegicus. In words: Mean residence time in rat assessed as 6-(hydroxy(pyridin-3-yl)methyl)-N-(4-methylthiazol-2-yl)quinoline-8-carboxamide formation at 1 mg/kg, iv. To be noted: in vivo. The format is ADME, organism-based. An outline of the steps: as §1
Series [19] relates to Rattus norvegicus. In words: Volume of distribution at steady state in rat assessed as 6-(hydroxy(pyridin-3-yl)methyl)-N-(4-methylthiazol-2-yl)quinoline-8-carboxamide formation at 1 mg/kg, iv. The format is ADME, organism-based. The note with it: in vivo. An outline of the steps: as §1
A short description of series [20]: in vitro. The note with it: rat, plasma.
A short description of series [21]: in vitro. The note with it: human, plasma.
A short description of series [22]: Drug metabolism in rat whole blood treated with N-(4-methylthiazol-2-yl)-6-nicotinoylquinoline-8-carboxamide assessed as compound formation at 37 degC incubated for 1 hr. Type of series: ADME, tissue-based.

Chain of Metabotropic glutamate receptor 5 (Rattus norvegicus) (P31424 21-1203 limits assumed): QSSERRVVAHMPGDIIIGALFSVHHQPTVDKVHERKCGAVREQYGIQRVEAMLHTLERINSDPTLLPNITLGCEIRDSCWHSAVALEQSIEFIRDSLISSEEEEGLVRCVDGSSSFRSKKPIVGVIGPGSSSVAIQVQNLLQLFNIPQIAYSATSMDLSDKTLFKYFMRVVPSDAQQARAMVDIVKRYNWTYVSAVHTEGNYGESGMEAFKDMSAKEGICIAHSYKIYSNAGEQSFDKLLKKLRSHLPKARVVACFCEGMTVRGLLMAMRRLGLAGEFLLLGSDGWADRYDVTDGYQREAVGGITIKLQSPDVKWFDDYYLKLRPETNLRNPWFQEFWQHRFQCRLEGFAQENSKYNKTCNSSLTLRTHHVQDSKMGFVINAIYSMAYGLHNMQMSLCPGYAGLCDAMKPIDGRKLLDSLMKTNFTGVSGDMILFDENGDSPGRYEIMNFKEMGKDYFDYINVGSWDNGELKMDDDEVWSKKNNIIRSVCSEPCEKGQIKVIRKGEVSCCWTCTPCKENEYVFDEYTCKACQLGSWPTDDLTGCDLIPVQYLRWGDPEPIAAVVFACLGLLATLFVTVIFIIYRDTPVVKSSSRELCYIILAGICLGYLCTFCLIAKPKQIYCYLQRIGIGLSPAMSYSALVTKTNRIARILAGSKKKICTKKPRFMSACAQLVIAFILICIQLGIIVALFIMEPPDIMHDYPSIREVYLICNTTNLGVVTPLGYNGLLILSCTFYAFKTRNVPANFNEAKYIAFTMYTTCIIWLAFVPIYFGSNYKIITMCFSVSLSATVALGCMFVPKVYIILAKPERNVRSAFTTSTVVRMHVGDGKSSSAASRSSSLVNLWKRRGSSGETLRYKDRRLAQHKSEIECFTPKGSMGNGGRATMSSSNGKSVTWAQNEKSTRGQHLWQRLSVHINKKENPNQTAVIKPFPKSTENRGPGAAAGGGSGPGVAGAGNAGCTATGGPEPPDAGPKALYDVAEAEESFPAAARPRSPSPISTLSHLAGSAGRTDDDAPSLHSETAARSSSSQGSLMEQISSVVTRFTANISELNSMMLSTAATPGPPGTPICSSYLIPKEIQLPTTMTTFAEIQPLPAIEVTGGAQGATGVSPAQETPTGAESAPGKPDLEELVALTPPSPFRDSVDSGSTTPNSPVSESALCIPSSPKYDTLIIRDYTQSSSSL
Chain of Metabotropic glutamate receptor 5 (P31424 whole entry): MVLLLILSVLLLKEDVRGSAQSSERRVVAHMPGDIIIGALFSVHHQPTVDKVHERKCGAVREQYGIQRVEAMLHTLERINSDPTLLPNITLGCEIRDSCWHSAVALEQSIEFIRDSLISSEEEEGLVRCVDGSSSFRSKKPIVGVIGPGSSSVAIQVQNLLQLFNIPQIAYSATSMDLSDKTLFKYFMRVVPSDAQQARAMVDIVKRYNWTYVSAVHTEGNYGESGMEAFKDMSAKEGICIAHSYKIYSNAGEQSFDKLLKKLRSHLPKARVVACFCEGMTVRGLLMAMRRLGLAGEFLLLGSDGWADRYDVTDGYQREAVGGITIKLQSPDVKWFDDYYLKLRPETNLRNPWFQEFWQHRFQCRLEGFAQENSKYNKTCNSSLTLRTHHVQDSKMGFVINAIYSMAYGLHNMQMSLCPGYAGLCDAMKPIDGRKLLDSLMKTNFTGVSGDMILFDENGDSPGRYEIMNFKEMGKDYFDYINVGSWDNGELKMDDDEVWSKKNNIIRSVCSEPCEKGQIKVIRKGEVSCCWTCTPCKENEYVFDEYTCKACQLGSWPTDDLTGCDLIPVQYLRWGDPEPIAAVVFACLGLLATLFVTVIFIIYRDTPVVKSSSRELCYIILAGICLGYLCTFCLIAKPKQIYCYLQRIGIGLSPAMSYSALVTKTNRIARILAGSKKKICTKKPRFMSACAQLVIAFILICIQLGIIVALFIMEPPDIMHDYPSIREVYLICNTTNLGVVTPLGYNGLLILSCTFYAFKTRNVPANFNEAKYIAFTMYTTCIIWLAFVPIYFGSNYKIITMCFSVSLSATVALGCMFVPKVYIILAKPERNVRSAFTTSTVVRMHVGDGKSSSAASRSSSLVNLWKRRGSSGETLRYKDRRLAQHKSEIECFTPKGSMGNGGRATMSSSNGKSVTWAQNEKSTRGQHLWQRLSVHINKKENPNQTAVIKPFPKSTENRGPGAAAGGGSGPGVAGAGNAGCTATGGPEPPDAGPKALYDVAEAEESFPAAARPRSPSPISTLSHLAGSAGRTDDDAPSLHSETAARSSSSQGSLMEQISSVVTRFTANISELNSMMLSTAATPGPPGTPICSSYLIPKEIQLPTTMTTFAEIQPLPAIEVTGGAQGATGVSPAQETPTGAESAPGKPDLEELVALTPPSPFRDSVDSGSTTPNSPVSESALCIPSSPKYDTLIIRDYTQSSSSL
Chain of Metabotropic glutamate receptor 7 (Rattus norvegicus) (P35400 whole entry): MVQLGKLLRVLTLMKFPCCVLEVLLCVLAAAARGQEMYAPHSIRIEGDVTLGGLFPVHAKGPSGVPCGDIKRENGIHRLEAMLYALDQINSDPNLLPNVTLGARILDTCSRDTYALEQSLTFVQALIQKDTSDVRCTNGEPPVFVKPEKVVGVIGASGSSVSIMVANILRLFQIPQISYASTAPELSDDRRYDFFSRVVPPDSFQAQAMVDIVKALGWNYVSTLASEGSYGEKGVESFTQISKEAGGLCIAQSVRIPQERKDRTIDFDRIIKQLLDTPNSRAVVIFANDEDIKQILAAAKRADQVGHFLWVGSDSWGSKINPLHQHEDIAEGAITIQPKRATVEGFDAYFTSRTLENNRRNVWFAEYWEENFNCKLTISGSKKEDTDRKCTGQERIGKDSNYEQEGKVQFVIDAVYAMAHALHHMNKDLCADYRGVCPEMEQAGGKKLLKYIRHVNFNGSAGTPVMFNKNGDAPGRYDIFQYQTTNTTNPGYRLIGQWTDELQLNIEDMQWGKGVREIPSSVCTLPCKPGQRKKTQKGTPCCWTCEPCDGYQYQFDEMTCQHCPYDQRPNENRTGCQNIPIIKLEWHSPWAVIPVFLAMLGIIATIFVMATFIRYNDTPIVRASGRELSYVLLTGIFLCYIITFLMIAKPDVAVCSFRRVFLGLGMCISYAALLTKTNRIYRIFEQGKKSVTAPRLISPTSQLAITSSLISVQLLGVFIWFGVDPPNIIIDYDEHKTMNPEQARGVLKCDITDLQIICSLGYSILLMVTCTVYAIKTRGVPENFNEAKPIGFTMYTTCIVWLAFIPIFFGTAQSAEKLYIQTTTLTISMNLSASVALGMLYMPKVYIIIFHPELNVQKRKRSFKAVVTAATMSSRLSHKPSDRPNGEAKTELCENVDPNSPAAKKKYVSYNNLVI

Regarding `Cc1ccnc(NC(=O)c2cc(C(F)(F)c3cncnc3)cc3cccnc23)c1`, in series [1], the negative-log IC50 (pIC50) is under 5.00. The %max in series [2] was 44%.

For the compound `COc1ccnc(NC(=O)c2cc(C(F)(F)c3cncnc3)cc3cccnc23)c1`, the pIC50 in series [1] was under 4.52.

`O=C(Nc1ccc(F)cn1)c1cc(C(F)c2cncnc2)cc2cccnc12` (centres undefined): in series [1], the negative-log IC50 (pIC50) is 6.66. In addition, the %max in series [2] was 1.5%.

Take `Cc1csc(NC(=O)c2cc(C(F)(F)c3cncnc3)cc3cccnc23)n1`: the inhibition entry in [3] was “Active”. The inhibition result in [4], in series [5], in series [6], in series [7], in [8] and in series [9] was “inactive” in each case. In addition, in series [10], the inhibition entry is “inactive”.

As to `CC(c1cncnc1)c1cc(C(=O)Nc2ccc(F)cn2)c2ncccc2c1` (centres undefined), in [1], the pIC50 is 5.82. Besides, in series [2], the %max stood at 1.5%.

With `COC(c1cncnc1)c1cc(C(=O)Nc2nc(C)cs2)c2ncccc2c1` (centres undefined), the pIC50 in [1] is 5.76. In series [2], the %max was found to be 1.8%.

On to `Cc1cccc(NC(=O)c2cc(C(=O)c3cncnc3)cc3cccnc23)n1`, for which the pIC50 in series [1] is 6.38. In series [2], the %max is 1.5%.

For the compound `O=C(Nc1nc(C2CC2)cs1)c1cc(C(F)(F)c2cncnc2)cc2cccnc12`, the pIC50 in [1] is 6.25. In [2], the %max came to 3%.

With `CCc1cccc(NC(=O)c2cc(C(F)(F)c3cncnc3)cc3cccnc23)n1`, the pIC50 in series [1] was 5.44. For the same compound, the %max in [2] worked out at 7.8%.

Regarding `O=C(Nc1ccc(F)cn1)c1cc(C(F)(F)c2cncnc2)cc2cccnc12`, in series [1], the pIC50 is 6.41. Also, the %max in series [2] came out at 4.5%.

As to `Cc1csc(NC(=O)c2cc(C(F)c3cncnc3)cc3cccnc23)n1` (centres undefined), in [1], the pIC50 is 6.42. Further, the %max in series [2] came out at 1.7%. Besides, the metabolised at 1 h in series [11] worked out at 27%; in series [12] it was 55%.

As for `Cc1csc(NC(=O)c2cc(C(=O)c3cncnc3)cc3cccnc23)n1`, in series [1], the negative-log IC50 (pIC50) is 6.76. For the same compound, the %max in series [2] worked out at 1.3%. In addition, in series [13], the Drug metabolism entry was “Metabolite_Detected”. In addition, the half-life in series [14] came to 30 min. The values for the MRT (in series [15]; in the series on Rattus norvegicus [18]) were 19 min and 107 min, respectively. Moreover, the Vd in [16] amounted to 50 L/kg. In addition, in the series on Rattus norvegicus [17], the t1/2 is reported as 171 min. Besides, in the series on Rattus norvegicus [19], the Vdss amounted to 10 L/kg.

Regarding `COc1cccc(NC(=O)c2cc(C(F)(F)c3cncnc3)cc3cccnc23)n1`, in series [1], the pIC50 is 5.79. For the same compound, in [2], the %max was 7.1%.

With `Cc1ccc(NC(=O)c2cc(C(F)(F)c3cncnc3)cc3cccnc23)nc1`, the pIC50 in series [1] was 6.17. The %max in series [2] came out at 3%.

`N#Cc1ccnc(NC(=O)c2cc(C(F)(F)c3cncnc3)cc3cccnc23)c1`: the negative-log IC50 (pIC50) in [1] is under 4.52.

As to `O=C(Nc1ccc(F)cn1)c1cc(Oc2cncc(F)c2)cn2ncnc12`, the figures for the fraction unbound at 4 h, 5 µM in “in vitro [20]” and in “in vitro [21]” were 0.066 and 0.071, respectively.

Regarding `O=C(c1cncnc1)c1cc(C(=O)Nc2cccc(F)n2)c2ncccc2c1`, the pIC50 in series [1] is under 5.00. Moreover, in series [2], the %max stood at 12.5%.

For the compound `Cc1cccc(NC(=O)c2cc(C(F)(F)c3cncnc3)cc3cccnc23)n1`, the pIC50 in series [1] is 5.96. Further, the %max in series [2] is 2.7%.

As for `O=C(c1cncnc1)c1cc(C(=O)Nc2ccc(F)cn2)c2ncccc2c1`, the pIC50 in series [1] is 6.07. The %max in [2] was 2.7%.

Take `O=C(Nc1ccc(F)cn1)c1cc(Oc2cncc(F)c2)cc2cccnc12`: the pIC50 in [1] is 8.10.

For the compound `COC(c1cncnc1)c1cc(C(=O)Nc2ccc(F)cn2)c2ncccc2c1` (centres undefined), in series [1], the pIC50 was 5.46. Further, the %max in series [2] came out at 2.9%.

For `N#Cc1ccc(NC(=O)c2cc(C(F)(F)c3cncnc3)cc3cccnc23)nc1`, the negative-log IC50 (pIC50) in series [1] is under 4.52.

On to `Cc1csc(NC(=O)c2cc(C(O)c3cncnc3)cc3cccnc23)n1` (centres undefined), for which the negative-log IC50 (pIC50) in [1] was under 5.00. The Drug uptake entry in series [22] was “Active”.

Consider `Cc1csc(NC(=O)c2cc(C(C)c3cncnc3)cc3cccnc23)n1` (centres undefined), for which, in [1], the pIC50 was 6.23. Further, the %max in series [2] stood at 1.4%.
